A short description of test [1]: Antiproliferative activity against human MDA231 cells after 72 hrs by MTT assay. The class given is functional, cell-based. The following applies: MDA-MB-231, 72 h. In a few lines:
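MTT read-out on MDA-231 cells. 1×10^3 exponentially growing cells seeded and incubated 24, 48 and 72 h. Medium replaced with 1 mg/mL MTT for 3–4 h at 37 °C.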

For test [2], the target named is RAC-alpha serine/threonine-protein kinase (Homo sapiens, UniProt P31749). The test can be described thus: Inhibition of AKT-1 at 1 uM.
In test [3] the target is Protein kinase C alpha type (Homo sapiens, UniProt P17252). The test can be described thus: Inhibition of PKCalpha at 1 uM.
For test [4], the target named is T1, Aurora kinase A (Homo sapiens) (UniProt O14965).
T1 sequence (whole entry): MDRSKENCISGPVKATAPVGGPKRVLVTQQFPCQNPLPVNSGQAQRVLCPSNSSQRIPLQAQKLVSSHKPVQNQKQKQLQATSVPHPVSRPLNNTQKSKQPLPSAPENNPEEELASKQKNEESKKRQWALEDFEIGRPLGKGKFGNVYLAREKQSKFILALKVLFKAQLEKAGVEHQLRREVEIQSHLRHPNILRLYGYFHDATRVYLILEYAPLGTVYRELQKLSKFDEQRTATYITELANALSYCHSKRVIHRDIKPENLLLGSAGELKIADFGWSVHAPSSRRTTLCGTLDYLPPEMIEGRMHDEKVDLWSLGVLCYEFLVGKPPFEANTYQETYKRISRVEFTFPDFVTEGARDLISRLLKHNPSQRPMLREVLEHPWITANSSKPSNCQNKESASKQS
The test can be described thus: Inhibition of Aurora A at 1 uM.

Test [5] deals with Aurora kinase B (Homo sapiens) (UniProt Q96GD4). Nature of the test: Inhibition of Aurora B at 1 uM.
In test [6] the target is Epidermal growth factor receptor (Homo sapiens) (UniProt P00533). The test can be described thus: Inhibition of EGFR at 1 uM.
The target in test [7] is T2, Ephrin type-A receptor 1 (Homo sapiens) (UniProt P21709).
T2 sequence (whole entry): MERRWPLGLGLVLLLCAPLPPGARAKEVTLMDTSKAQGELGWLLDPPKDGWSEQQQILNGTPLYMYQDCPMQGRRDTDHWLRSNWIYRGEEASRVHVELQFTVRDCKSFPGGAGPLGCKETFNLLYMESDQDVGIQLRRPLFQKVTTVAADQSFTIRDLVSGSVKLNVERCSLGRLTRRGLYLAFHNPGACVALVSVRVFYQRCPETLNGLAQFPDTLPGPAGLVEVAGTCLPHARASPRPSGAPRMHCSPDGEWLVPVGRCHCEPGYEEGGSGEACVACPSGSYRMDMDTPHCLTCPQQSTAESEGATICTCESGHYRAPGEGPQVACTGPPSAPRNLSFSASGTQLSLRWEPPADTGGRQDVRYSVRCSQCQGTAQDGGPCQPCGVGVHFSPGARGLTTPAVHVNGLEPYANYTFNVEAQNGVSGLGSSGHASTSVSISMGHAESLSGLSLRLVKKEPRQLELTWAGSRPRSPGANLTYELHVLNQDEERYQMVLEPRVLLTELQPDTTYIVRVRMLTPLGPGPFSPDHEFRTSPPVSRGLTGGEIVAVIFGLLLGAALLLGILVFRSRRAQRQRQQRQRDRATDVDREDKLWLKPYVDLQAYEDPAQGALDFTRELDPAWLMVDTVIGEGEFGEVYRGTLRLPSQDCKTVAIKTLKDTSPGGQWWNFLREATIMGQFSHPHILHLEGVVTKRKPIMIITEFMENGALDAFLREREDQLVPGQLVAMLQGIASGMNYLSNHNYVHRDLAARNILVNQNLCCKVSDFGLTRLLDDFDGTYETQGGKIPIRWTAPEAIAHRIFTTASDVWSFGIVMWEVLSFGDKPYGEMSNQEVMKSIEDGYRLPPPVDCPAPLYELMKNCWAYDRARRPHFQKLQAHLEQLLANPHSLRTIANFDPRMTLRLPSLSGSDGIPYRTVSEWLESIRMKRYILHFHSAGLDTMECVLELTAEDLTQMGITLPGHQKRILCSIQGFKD
The test can be described thus: Inhibition of EPHA1 at 1 uM.

For test [8], the target named is Receptor-type tyrosine-protein kinase FLT3 (Homo sapiens) (UniProt P36888). The test can be described thus: Inhibition of FLT3 at 1 uM.
Test [9] has as its target Tyrosine-protein kinase Fyn (Homo sapiens) (UniProt P06241). Nature of the test: Inhibition of FYN at 1 uM.
In test [10] the target is T3, Inhibitor of nuclear factor kappa-B kinase subunit epsilon (Homo sapiens) (UniProt Q14164).
T3 sequence (whole entry): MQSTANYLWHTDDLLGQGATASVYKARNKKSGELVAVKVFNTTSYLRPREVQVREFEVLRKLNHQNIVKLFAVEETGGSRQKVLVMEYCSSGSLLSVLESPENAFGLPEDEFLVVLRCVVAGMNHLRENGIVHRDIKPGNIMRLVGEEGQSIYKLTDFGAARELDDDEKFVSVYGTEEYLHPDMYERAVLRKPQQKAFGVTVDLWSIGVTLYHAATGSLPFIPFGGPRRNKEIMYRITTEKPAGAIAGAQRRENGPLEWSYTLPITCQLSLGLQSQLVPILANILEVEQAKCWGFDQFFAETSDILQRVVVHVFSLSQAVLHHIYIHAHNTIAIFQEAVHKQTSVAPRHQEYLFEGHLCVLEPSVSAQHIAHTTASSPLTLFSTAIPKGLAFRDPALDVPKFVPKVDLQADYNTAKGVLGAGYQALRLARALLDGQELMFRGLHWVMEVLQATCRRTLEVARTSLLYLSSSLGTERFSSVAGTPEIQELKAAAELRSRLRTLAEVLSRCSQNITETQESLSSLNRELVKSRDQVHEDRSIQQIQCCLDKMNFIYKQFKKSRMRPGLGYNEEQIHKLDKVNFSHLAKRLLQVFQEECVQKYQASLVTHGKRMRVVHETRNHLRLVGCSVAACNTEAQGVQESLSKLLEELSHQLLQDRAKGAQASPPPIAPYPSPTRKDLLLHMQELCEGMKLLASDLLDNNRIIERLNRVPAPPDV
The test can be described thus: Inhibition of IKKepsilon at 1 uM.

The target in test [11] is Insulin receptor (Homo sapiens) (UniProt P06213). The test can be described thus: Inhibition of INSR at 1 uM.
Test [12] addresses Tyrosine-protein kinase Lyn (Homo sapiens) (UniProt P07948). Nature of the test: Inhibition of LYN at 1 uM.
Test [13] addresses Ribosomal protein S6 kinase alpha-4 (Homo sapiens) (UniProt O75676). Nature of the test: Inhibition of RPS6KA4 at 1 uM.
For test [14], the target named is Tyrosine-protein kinase SYK (Homo sapiens) (UniProt P43405). Nature of the test: Inhibition of SYK at 1 uM.
Test [15] can be described thus: […] in human MDA231 cells assessed as inhibition of cell migration at 10 uM after 12 to 24 hrs by wound healing migration assay relative to control. In kind it is functional. The note with it: MDA-MB-231. The method in brief:
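MDA-231 cells grown on coverslips for 24 h, wounded by scraping with a micropipette tip, washed, then incubated in fresh medium at 37 °C with or without compound (10 μM final). Wound areas photographed at 12 and 24 h, remaining area measured, DMSO control set to 0% inhibition. Mean ± SD of five independent experiments.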

RAC-alpha serine/threonine-protein kinase, sequence (P31749 whole entry): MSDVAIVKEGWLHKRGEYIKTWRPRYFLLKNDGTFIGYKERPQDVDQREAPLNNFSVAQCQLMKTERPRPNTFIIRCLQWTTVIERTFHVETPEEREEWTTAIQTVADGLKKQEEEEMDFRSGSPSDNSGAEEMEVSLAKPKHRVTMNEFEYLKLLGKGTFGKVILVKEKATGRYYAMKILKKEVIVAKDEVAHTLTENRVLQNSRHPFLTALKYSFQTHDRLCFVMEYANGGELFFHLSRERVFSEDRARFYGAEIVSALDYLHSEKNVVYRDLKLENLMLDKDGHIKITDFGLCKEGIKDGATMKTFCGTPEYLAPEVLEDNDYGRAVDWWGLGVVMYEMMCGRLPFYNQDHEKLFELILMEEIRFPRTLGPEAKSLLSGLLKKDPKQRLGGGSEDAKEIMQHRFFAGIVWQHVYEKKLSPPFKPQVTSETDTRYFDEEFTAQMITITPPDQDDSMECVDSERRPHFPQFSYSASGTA
Tyrosine-protein kinase Fyn (Homo sapiens), sequence (P06241 2-537 limits assumed): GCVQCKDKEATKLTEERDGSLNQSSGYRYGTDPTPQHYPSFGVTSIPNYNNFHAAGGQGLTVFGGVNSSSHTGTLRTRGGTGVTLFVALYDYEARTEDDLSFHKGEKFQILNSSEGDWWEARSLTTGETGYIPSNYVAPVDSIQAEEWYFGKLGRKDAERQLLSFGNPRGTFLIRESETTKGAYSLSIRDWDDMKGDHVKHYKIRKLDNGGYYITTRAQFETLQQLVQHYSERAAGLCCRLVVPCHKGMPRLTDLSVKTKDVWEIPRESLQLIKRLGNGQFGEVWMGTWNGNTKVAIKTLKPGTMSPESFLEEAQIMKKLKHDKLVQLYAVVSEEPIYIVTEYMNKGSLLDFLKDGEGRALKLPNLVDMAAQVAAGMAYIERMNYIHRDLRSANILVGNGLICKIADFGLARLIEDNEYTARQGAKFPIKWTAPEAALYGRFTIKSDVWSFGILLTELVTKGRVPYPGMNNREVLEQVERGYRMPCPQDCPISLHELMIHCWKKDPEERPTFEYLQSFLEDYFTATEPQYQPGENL
Receptor-type tyrosine-protein kinase FLT3 (Homo sapiens), sequence (P36888 whole entry): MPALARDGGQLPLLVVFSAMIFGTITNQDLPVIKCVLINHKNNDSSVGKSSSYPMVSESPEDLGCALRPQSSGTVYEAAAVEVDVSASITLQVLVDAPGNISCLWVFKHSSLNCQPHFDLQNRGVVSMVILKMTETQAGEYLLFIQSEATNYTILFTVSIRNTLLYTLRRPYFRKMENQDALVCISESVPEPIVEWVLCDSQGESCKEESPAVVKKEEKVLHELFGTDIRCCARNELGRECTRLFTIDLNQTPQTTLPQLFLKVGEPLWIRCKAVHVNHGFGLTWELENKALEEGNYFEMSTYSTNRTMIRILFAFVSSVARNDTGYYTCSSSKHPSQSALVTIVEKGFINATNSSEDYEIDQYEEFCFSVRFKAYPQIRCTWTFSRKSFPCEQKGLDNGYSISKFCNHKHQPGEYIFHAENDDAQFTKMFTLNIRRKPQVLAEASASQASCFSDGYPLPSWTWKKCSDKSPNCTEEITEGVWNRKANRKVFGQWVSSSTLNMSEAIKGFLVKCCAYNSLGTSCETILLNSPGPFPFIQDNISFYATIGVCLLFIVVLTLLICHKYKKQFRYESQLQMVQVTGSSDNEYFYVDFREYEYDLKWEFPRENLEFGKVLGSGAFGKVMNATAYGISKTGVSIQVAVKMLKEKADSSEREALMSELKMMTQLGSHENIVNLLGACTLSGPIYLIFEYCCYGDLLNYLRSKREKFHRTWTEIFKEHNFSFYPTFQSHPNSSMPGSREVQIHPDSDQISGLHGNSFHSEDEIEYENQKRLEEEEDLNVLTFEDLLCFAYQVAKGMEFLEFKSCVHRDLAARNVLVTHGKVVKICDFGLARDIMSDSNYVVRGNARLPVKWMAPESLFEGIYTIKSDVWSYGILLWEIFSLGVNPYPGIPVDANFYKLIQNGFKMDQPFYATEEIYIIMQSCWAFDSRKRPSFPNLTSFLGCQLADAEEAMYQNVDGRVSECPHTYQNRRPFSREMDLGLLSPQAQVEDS
Insulin receptor (Homo sapiens), sequence (P06213 28-758 limits assumed): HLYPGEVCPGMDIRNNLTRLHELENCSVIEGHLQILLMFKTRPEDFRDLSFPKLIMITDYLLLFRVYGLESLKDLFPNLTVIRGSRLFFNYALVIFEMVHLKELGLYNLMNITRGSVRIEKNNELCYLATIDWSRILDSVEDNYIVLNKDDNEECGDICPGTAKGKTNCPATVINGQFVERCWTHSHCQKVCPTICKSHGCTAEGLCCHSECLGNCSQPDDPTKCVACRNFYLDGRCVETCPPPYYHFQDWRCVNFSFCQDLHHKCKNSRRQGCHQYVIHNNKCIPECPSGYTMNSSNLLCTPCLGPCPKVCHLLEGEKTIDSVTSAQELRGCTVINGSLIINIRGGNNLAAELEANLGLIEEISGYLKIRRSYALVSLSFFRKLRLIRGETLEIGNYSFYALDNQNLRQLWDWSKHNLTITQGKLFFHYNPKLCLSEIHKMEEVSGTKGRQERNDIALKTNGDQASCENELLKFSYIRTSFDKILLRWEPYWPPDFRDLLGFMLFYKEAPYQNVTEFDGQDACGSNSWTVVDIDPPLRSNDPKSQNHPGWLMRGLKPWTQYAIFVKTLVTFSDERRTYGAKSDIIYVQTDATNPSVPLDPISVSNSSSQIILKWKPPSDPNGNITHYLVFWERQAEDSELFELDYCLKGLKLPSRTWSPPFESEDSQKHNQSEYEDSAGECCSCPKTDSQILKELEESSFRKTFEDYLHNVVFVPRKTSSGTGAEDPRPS
Insulin receptor (Homo sapiens), sequence (P06213 763-1382 limits assumed): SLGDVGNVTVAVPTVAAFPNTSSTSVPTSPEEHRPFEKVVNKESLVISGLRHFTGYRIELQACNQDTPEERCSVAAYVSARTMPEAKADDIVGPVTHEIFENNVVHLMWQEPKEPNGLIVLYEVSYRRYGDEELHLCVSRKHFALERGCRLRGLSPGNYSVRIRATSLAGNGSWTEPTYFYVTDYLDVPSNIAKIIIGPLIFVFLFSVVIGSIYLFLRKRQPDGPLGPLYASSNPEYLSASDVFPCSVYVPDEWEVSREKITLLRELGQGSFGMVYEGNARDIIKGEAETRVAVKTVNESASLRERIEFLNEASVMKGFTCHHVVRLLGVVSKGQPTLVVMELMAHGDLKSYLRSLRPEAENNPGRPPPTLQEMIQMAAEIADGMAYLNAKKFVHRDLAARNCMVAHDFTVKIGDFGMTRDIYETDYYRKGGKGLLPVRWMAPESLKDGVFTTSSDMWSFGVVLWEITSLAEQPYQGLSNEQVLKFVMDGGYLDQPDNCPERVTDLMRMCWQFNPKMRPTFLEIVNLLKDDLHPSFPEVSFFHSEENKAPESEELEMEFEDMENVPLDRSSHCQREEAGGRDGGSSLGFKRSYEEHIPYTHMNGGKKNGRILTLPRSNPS
Aurora kinase B (Homo sapiens), sequence (Q96GD4 whole entry): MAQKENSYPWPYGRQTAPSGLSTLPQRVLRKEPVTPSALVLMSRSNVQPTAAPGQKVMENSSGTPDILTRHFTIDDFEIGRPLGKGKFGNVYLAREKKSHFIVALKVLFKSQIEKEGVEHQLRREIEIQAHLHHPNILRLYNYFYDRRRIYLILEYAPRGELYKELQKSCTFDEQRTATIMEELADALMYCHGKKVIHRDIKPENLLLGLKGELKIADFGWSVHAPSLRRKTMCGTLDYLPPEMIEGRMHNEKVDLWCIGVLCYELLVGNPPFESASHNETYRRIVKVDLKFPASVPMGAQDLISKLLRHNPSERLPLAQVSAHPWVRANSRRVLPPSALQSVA
Tyrosine-protein kinase Lyn (Homo sapiens), sequence (P07948 2-512 limits assumed): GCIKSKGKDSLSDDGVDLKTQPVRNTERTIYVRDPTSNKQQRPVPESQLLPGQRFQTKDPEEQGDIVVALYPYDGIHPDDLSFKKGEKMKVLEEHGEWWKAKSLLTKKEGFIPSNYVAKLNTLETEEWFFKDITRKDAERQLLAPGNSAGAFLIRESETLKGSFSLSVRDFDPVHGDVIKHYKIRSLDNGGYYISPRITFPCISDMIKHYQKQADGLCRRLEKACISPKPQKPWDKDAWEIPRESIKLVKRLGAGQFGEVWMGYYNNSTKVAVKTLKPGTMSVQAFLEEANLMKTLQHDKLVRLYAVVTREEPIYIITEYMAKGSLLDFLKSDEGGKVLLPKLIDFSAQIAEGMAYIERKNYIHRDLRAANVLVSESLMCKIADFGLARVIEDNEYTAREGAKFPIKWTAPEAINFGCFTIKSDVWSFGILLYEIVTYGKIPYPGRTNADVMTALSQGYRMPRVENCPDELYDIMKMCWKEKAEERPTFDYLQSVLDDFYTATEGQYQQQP

The term IC50 denotes the midpoint of a concentration-inhibition curve. Read a low IC50 as higher potency. One may read the inhibition as the change of the read-out against control, counted positive when it falls. `O=C(CCCn1[se]c2ccccc2c1=O)N[C@@H]1O[C@H](CO)[C@@H](O)[C@H](O)[C@H]1O`: it took 20.4 µM to reach half-maximal inhibition in [1] (IC50). Also, the inhibition in [2] is 60%; in test [3], 74%; in test [4] it was 0%; in [5] it was 0%; in test [6], 0%; in [7], 0%. Also, the inhibition in [8], in test [9], in test [10], in test [11], in test [12] and in test [13] was 0% each time. The inhibition in test [14] turned out to be 0%. Also, the inhibition at 10 µM in test [15] came out at 50%.
The compound `O=c1c2ccccc2[se]n1-c1ccccc1` [EBSELEN] came in with an IC50 in test [1] of 42.3 µM. For the same compound, the inhibition in test [2] worked out at 22%; in [3], 25%; in [4] it was 0%; in [5], 0%; in test [6], 0%; in test [7], 0%. Besides, the inhibition in [8], in test [9], in test [10], in test [11], in test [12] and in [13] was 0% in each case. The inhibition in test [14] is 0%.
On to `CC(=O)OC[C@H]1O[C@@H](NC(=O)CCCn2[se]c3ccccc3c2=O)[C@H](OC(C)=O)[C@@H](OC(C)=O)[C@@H]1OC(C)=O`, for which half-maximal inhibition in [1] (IC50) required 18.9 µM. For the same compound, the inhibition in test [2] is 67%; in test [3], 77%; in test [4], 0%; in test [5], 0%; in test [6], 0%; in test [7], 0%. Besides, the inhibition in test [8], in [9], in [10], in [11], in test [12] and in test [13] was 0% in each case. Besides, the inhibition in [14] was 0%. Moreover, the inhibition at 10 µM in [15] was 50%.
Consider `CC(=O)OC[C@H]1O[C@@H](O[C@H]2[C@H](OC(C)=O)[C@@H](OC(C)=O)[C@H](n3[se]c4ccccc4c3=O)O[C@@H]2COC(C)=O)[C@H](OC(C)=O)[C@@H](OC(C)=O)[C@H]1OC(C)=O`, for which the inhibition in test [2] was found to be 63%; in test [3] it was 95%; in test [4], 0%; in test [5], 0%; in test [6], 0%; in [7], 0%. Further, the inhibition in [8], in [9], in test [10], in [11], in test [12] and in [13] was 0% throughout. Further, the inhibition in test [14] was found to be 0%. For the same compound, in [15], the inhibition at 10 µM was 50%.

The record behind these values is ChEMBL document CHEMBL1938284, “Synthesis and biological activity of novel organoselenium derivatives targeting multiple kinases and capable of inhibiting cancer progression to metastases” (Eur J Med Chem, 2012).
